# According to PubChem BioAssay AID463210 (The Scripps Research Institute Molecular Screening Center, 2010):
# Out of some 330,000 compounds screened, about 300 (0.091%) were called active. Shown is part of a subset that was picked to be rich in actives. A number with no mark means an inactive call.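 The calls were made as follows: active = percent activation above the screen-wide mean plus 3 SD (cut at about 25% in these data); inactive = the rest.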
# Target: Caspase-7 (Homo sapiens) (UniProt P55210)
# Assay: activation of procaspase-7 enzyme – biochemical, absorbance, HTS, human, counter-screen for procaspase-3 activator project, primary screen (AID 463210)
# Details: recombinant procaspase-7, Ac-DEVD-pNA absorbance 405 nm; at 8.5 µM; hits give high values; D23A/D198A/D206A triple mutant, cannot self-cleave; scale: DMSO 0, 5 µM enzyme 100
# Summary of the method: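 Assay system: Uncleavable procaspase-7 mutant enzyme | Input: 2 µM procaspase-7 mutant as dispensed | Timing: 1 h compound preincubation, 2 h substrate cleavage, 25 °C | Repeats: One well per compound | Control set: DMSO wells as 0%, DMSO with 5 µM added PC-7 as 100% | Technique: Epi-absorbance of released pNA at 405 nm, two timepoints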
# Sequence of Caspase-7 (Homo sapiens) (P55210 whole entry D23A/D198A/D206A): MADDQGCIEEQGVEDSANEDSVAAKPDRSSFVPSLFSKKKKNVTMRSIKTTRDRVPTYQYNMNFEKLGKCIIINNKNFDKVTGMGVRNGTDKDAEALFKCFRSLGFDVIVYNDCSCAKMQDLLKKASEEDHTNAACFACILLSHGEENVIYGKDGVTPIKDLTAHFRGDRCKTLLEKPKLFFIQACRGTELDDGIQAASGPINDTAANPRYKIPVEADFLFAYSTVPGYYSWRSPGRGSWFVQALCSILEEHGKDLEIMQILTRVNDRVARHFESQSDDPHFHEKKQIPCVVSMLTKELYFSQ
row,SMILES,activation
1,CCN(C[C@H]1N[C@@](CC)(C(=O)OC)[C@H]2C(=O)N(C)C(=O)[C@@H]12)C(=O)Nc1ccc(F)cc1,3.05%
2,COc1ccc(NC(=O)CNC(=O)Cn2ccc3ccccc3c2=O)c(OC)c1,-4.04%
3,Cc1ncn2cc(-c3ccc(Cl)cc3Cl)[nH]c(=O)c12,10.9%
4,O=C(c1cccc(-n2cccc2)c1)N1CCN(S(=O)(=O)c2ccc(F)cc2)CC1,3.36%
5,Cc1coc2c1c(C)cc1oc(=O)c(CC(=O)NCC(=O)N[C@H](C(=O)O)C(C)C)c(C)c12,-1.78%
6,Cc1ccccc1N(C(=O)CNC(=O)c1cccs1)C(C(=O)NC1CCCC1)c1ccncc1 (stereo not given),2.19%
7,COC(=O)c1ccc(N2CCOCC2)c(NC(=O)c2ccc(Br)o2)c1,1.06%
8,Oc1ccc(-c2onc3ccc(Cl)cc23)cc1,-16.8%
9,Cc1nccn1CCC1CCCCN1C(=O)CCc1nnc(-c2ccsc2)o1 (stereo not given),0.42%
10,CCOC(=O)C1(CCOc2ccccc2)CCN(Cc2cc(OC)cc(OC)c2)CC1,-7.5%
11,O=C1CN(C(=O)c2cc(F)cc(F)c2)c2ccccc2N1,2.59%
12,CCOC(=O)C1=C(CN2CCc3ccccc32)NC(=O)NC1c1cc(C)ccc1C (stereo not given),1.19%
13,Cn1c(C(=O)O)ccc1S(=O)(=O)N(Cc1ccccc1)Cc1ccccc1,-2.76%
14,O=C(O)CCS(=O)(=O)c1ccc(-c2ccccc2)cc1,6.38%
15,CCCc1c(C(=O)N/N=C(\C)CCc2ccc(OC)cc2)nnn1-c1nonc1N,2.5%
16,O=C(O)CCN(Cc1ccccc1)S(=O)(=O)c1c(Cl)cccc1Cl,3.54%
17,COc1ccc(-c2sc3ccc(OC)cc3c2C#Cc2ccccn2)cc1,25.1%
18,COC(=O)CC1=NN(c2nc(C)cc(C)n2)C(=O)C1,2.23%
19,NC(=O)C1CCN(Cc2nc3c(Br)cc(Br)cc3c(=O)[nH]2)CC1,-6.52%
20,OCCC1CN(Cc2cccn2-c2nccs2)CCN1CCc1ccccc1 (stereo not given),3.58%
21,Cc1ccc(Cc2cncc(O)c2)cc1S(=O)(=O)O,10.6%
22,COc1ccc(C2=NS(=O)(=O)N(C)C(C(=O)N(C)Cc3ccccc3)=C2)cc1,1.33%
23,CC1(C)C(C=C(Cl)Cl)C1C(=O)NC(O)C(=O)c1ccccc1 (stereo not given),6.56%

row,SMILES,activation
1,COc1ccc(CN(C)Cc2nc3cc(OC)c(OC)cc3c(=O)[nH]2)c(OC)c1,4.38%
2,CC1(C)Cc2c(C#N)c(SCc3nc4ccccc4[nH]3)nc(N3CCOCC3)c2CO1,33% (active)
3,Cc1ccc(S(=O)(=O)N2C[C@@H]3CCCC[C@@H]3[C@@H](C)[C@H]2c2cn(Cc3ccccc3)c3ccc(F)cc23)cc1,6.02%
4,CN1CCN(c2ccccc2NC(=O)COc2ccc(C3CCCCC3)cc2)CC1,6.3%
5,O=C(Cn1cncn1)N/N=C/c1c2ccccc2cc2ccccc12,-18.1%
6,Cc1[nH]n(C(N)=S)c(=O)c1N=Nc1ccc(Cl)cc1Cl,-4.08%
7,Cc1ccc(C)c(NS(=O)(=O)c2c(C)[nH]c(C)c2C(=O)N2CCCCC2)c1,4.13%
8,C=CCN(C(=O)Nc1ccc2oc(C)nc2c1)c1ccccc1,-21.8%
9,COc1cc(OC)cc(C(=O)NC2CCN(C(=O)N3c4ccccc4Sc4ccccc43)CC2)c1,2.43%
10,COCC1CCCN(C(=O)c2ccc3oc(C(C)C)nc3c2)C1 (stereo not given),-9.62%
11,O=S(=O)(NCCSc1ccccn1)c1ccc(Cl)cc1,-2.06%
12,COc1ccc(Nc2ncc(C(=O)N3CCN(c4ccccc4OC)CC3)c3ccccc23)cc1,49.2% (active)
13,CC(C(=O)N1CCN(c2ccccc2F)CC1)c1ccc([N+](=O)[O-])cc1 (stereo not given),-5.29%
14,COc1ccc(/C=N/Nc2nc(-c3ccc(C)cc3)c(C#N)c(=O)[nH]2)cc1,1.13%
15,CC(=O)Oc1ccc2c(C)c(CC(C)O)c(=O)oc2c1 (stereo not given),29.6% (active)
16,CNS(=O)(=O)c1cccc(C(=O)NC2CCCc3ccccc32)c1 (stereo not given),38.5% (active)
17,O=c1c2ccccc2ccc2ccc(P(=O)(O)O)cc12,4.72%
18,COc1cccc(NC(=O)Cn2c3ccccc3c3nc4n(c(=O)c32)CCS4)c1,9.71%
19,COc1ccc(OC)c(S(=O)(=O)Nc2cccc(-c3ccc4nncn4n3)c2)c1,5.81%
20,COc1ccc(COCCN2CCN(S(=O)(=O)c3ccccc3)CCC2=O)cc1,-12.7%
21,CN1CCN(C(=O)C2=C[C@H](c3ccc4c(c3)OCO4)C[C@H](OCc3ccc(CO)cc3)O2)CC1,0.27%
22,O=C1OCCN1C(=O)[C@H]1[C@H](c2ccc(Cl)cc2)C(c2cccc(Cl)c2)=NN1c1ccc(Br)cc1,10.5%
